The term IC50 denotes the concentration that gives 50% inhibition.

The source of these data is PMC11247637 (ACS Medicinal Chemistry Letters, 2024).

Data set [1] deals with T1, MUS81-EME1 heterodimer (MUS81 residues 246-551; EME1 residues 246-570) (Homo sapiens, UniProt Q96NY9).
T1 sequence (Q96NY9 246-551): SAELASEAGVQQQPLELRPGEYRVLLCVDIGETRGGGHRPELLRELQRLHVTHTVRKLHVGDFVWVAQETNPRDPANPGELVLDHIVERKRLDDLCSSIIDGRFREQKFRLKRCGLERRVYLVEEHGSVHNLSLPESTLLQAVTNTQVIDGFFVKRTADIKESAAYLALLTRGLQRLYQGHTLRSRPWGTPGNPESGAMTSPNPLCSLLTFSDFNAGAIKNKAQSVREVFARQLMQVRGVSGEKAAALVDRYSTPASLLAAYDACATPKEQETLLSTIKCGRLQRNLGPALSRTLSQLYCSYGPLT
T1 sequence (Q96AY2 246-570 partner limits assumed): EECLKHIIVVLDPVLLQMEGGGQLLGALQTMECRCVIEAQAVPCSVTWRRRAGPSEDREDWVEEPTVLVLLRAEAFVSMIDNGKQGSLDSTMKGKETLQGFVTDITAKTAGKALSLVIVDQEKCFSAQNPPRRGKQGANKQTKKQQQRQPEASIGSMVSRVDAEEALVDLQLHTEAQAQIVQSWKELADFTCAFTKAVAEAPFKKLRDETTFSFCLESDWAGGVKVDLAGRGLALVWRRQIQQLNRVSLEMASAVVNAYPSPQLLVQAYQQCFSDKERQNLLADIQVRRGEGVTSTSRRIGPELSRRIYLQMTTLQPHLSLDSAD
Put plainly: Surface plasmon resonance. The settings on record: SPR affinity; for increase in affinity: compared with 5. It counts as binding. Put shortly:
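Kd values for binding to MUS81-EME1 were measured by SPR. Affinities are the geometric mean with geometric standard deviation of at least three determinations.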
On the technique in general: Surface plasmon resonance follows binding to a sensor surface in real time, without labels.

The target in a further data set is T2, Full length MUS81-EME1 (Homo sapiens, UniProt Q96NY9).
T2 sequence (Q96NY9 1-551): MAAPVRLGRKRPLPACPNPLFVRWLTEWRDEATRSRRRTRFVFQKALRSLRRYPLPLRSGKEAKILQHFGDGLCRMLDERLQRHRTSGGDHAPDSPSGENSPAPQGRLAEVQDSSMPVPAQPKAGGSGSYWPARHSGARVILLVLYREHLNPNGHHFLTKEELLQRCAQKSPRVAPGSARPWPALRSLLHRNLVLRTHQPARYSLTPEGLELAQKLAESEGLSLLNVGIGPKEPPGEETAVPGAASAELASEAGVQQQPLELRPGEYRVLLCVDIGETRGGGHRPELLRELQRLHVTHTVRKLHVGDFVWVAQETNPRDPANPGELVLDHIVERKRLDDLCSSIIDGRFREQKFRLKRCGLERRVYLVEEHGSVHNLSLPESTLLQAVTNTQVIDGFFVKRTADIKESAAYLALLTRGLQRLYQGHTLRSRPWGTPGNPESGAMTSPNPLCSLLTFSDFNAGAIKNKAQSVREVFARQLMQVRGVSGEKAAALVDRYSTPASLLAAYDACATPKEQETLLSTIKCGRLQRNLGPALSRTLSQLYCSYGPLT
T2 sequence (Q96AY2 1-570 partner): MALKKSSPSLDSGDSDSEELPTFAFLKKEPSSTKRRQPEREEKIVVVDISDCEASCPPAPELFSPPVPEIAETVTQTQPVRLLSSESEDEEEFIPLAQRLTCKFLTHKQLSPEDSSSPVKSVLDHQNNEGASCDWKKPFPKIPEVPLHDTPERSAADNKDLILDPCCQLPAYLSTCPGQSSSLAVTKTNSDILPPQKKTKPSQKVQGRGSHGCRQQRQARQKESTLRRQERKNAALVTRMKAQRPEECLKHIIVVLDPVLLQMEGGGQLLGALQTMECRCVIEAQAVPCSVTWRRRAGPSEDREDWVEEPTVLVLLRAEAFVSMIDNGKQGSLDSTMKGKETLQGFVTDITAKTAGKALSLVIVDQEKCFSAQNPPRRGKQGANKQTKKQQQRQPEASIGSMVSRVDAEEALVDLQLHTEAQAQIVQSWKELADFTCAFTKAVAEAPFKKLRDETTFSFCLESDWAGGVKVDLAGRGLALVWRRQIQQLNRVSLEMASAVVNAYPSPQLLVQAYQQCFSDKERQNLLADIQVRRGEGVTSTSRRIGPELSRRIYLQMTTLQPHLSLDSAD
Put plainly: MUS81-EME1 biochemical enzyme-inhibition assay. The settings on record: for improvement in biochemical activity (IC50): compared with pyrimidinone 15; for improvement in biochemical activity: compared to 18. Put shortly: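 LE was calculated as 1.37 × pIC50/HAC and LLE as pIC50 − LogD. LogD was measured by shake-flask partition between octanol and water at pH 7.4. IC50 values are the geometric mean ± SEM of at least three determinations.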

Data set [2] is described as follows: Metabolic stability in rat hepatocytes. Format: in vitro ADME. In short, it runs like this: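 Intrinsic clearance was measured in rat hepatocyte incubations and expressed as μL/min/1 × 10^6 cells.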
In data set [3] the target is safety panel of 22 common off-targets, comprising enzymes, receptors and ion channels (e.g., COX2, PDEs, INSR, GABA, NMDA, CaV-L). Put plainly: Eurofins SafetyScreen panel of 22 common off-targets. Format: biochemical. The settings on record: read-out: IC50 against safety panel off-targets.

Each structure is given as a SMILES string. Bounds are passed on as bounds.

`O=C(O)c1nc(-c2ccccc2)nc(O)c1O` [Compound 5] gave an increase in potency in data set [1] (compared with methyl ester 1) of around 20 fold. Regarding `Cc1nc(C(=O)O)c(O)c(=O)[nH]1` [Compound 6], in data set [1] (compared with acid 5), the drop in potency is recorded as around 20 fold. `O=C(O)c1nc(-c2ccc(Cl)cc2)nc(O)c1O` [Compound 10] showed an increase in affinity in data set [1] of around 2 fold. As to `O=C(O)c1nc(-c2ccc(Br)cc2)nc(O)c1O` [Compound 11], in data set [1], the increase in affinity was around 2 fold. Still for that read-out and setting: the same measure for `O=C(O)c1nc(-c2ccc3ccccc3c2)[nH]c(=O)c1O` [Compound 12]: around 2 fold. Take `O=C(O)c1nc(-c2ccc(N3CCNCC3)cc2)[nH]c(=O)c1O` [Compound 17]: at Full length MUS81-EME1, the “improvement in biochemical activity (IC50)” value was around 2 fold.

Consider `O=C(O)c1cn(-c2ccc(-c3ccccc3)cc2)cc(O)c1=O` [Compound 18], for which, at Full length MUS81-EME1, the “improvement in biochemical activity (IC50)” value was “approximately 3 fold”. Turning to `O=C(O)c1cn(-c2ccc(-c3ccc(C(=O)N4CCNCC4)cc3)cc2)cc(O)c1=O` [Compound 23], the “improvement in biochemical activity” value on Full length MUS81-EME1 is on record as “approximately 2 fold”. Besides, the “rHep Clint” value in data set [2] came out at 11 μL/min/1 × 10^6 cells.

As for `N#Cc1cc(-c2ccc(C(=O)N3CCNCC3)cc2)ccc1-n1cc(O)c(=O)c(C(=O)O)c1` [Compound 24], the “improvement in biochemical activity” value at Full length MUS81-EME1 is on record as “approximately 2 fold”. Besides, the “rHep Clint” value in data set [2] was determined as 10 μL/min/1 × 10^6 cells. For the same compound, the IC50 in data set [3] is above 100 µM.
